Data from publication PMC6482957 (Nature structural & molecular biology, 2018).
Values belong to the molecule of their own block, whether it stands above or below them.

What was measured:
p300-ZZ = test: 1H,15N HSQC NMR titration, p300-ZZ; type: binding, human
Summary of the method: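 Human p300 ZZ (aa 1663–1713) carried an N-terminal His-tag and was expressed in BL21(DE3) RIL in M9 with 15NH4Cl and 0.05 mM ZnCl2. Induction was 0.2 mM IPTG, overnight at 18 °C. Protein was Ni-NTA purified and the tag cleaved. 0.1 mM sample in 20 mM Tris-HCl pH 7.0, 100 mM NaCl, 5 mM DTT, 8% D2O. Unlabeled HAT domain (1:2) was added first, then H3 peptide; chemical shift changes were monitored at 298K.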

[1] = tested on: BD-RING-PHD (BRP) region of p300; test: 1H,15N HSQC NMR titration, p300 BD-RING-PHD; type: binding, human; details: 15N-labeled BD-RING-PHD, 298K, pH 7.0
[2] = tested on: chromatin of H1299 cells (FLAG, H3K18ac, H3K27ac); test: ChIP-seq / ChIP-qPCR in H1299 stable cells; type: cell-based, human; details: for Chromatin binding / H3K18ac and H3K27ac occupancies: ChIP-seq, H1299
Summary of the method: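 H1299 cells (RPMI, 10% FBS) were lentivirally transduced with FLAG-p300-BRPHZT (wild type or mutant) and blasticidin-selected for 4–6 days. Cells were crosslinked with 1% formaldehyde for 10 min, quenched with 125 mM glycine, and nuclei were lysed in 1% SDS buffer and sonicated. Chromatin was immunoprecipitated overnight at 4 °C with 2–4 μg antibody, washed in low-salt, high-salt and LiCl buffers, and reverse-crosslinked. DNA went to SYBR qPCR (IgG or H3 normalization, two negative-control loci) or sequencing.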

chromatin in H1299 cells = test: Chromatin association of FLAG-p300BRPHZT; type: cell-based, human; details: H1299 stable cells, ChIP-western and salt fractionation
Summary of the method: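 H1299 cells stably expressing FLAG-p300-BRPHZT variants were used. For protein-ChIP, cells were formaldehyde-crosslinked and nuclear lysates sonicated, then pulled down overnight at 4 °C on anti-FLAG M2 agarose. Beads were washed in low-salt, high-salt and LiCl buffers, and bound protein was read by western blot. For salt fractionation, cells were swollen in hypotonic HEPES buffer and nuclei isolated, then nuclei were extracted 30 min at 4 °C in glycerol wash buffer with 75 mM NaCl and the supernatant collected.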

[3] = tested on: histone acetylation in H1299 cells; test: Histone acetylation levels in H1299 stable cells; type: cell-based, human; details: n = 3; for H3K4, H3K9 and H4 acetylation / Increase of H3K18 and H3K27 acetylation: p300-BRPHZT

- Binding to p300-ZZ (p300-ZZ; authors' conclusion from NMR titration): almost negligible binding
Molecule: H4_1–9(Ser1): H4_1–9(Ser1) (SGRGKGGKG)

B1: HAT domain: p300 HAT domain (aa 1287–1663, Y1467F) (protein)
chain: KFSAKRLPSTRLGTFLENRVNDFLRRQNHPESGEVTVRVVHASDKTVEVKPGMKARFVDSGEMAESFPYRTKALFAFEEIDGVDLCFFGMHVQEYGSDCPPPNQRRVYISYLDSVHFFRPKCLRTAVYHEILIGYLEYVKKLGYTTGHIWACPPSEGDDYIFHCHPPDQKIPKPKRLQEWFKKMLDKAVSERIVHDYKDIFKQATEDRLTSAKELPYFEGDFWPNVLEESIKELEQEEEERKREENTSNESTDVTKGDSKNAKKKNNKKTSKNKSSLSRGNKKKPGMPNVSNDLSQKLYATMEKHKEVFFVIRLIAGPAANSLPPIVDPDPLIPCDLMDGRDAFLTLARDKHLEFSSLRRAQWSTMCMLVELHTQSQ
modifications: left off: His-tag, N-terminal, cleaved
- Interaction with BD-RING-PHD [1]: rapid disappearance of resonances
- Resonance perturbations in p300-ZZ in presence of HAT domain (p300-ZZ; HSQC, 298K, pH 7.0, HAT (1:2 molar ratio) added first, then peptide): very small changes in ZZ
- Interaction between isolated HAT and ZZ domains (p300-ZZ; HSQC, p300-ZZ with unlabeled HAT (1:2 molar ratio)): interact only weakly

B2: N1671A: p300 BRPHZT loss-of-function mutation of ZZ (protein)
chain: TQSSPAPGQSKKKIFKPEELRQALMPTLEALYRQDPESLPFRQPVDPQLLGIPDYFDIVKSPMDLSTIKRKLDTGQYQEPWQYVDDIWLMFNNAWLYNRKTSRVYKYCSKLSEVFEQEIDPVMQSLGYCCGRKLEFSPQTLCCYGKQLCTIPRDATYYSYQNRYHFCEKCFNEIQGESVSLGDDPSQPQTTINKEQFSKRKNDTLDPELFVECTECGRKMHQICVLHHEIIWPAGFVCDGCLKKSARTRKENKFSAKRLPSTRLGTFLENRVNDFLRRQNHPESGEVTVRVVHASDKTVEVKPGMKARFVDSGEMAESFPYRTKALFAFEEIDGVDLCFFGMHVQEYGSDCPPPNQRRVYISYLDSVHFFRPKCLRTAVYHEILIGYLEYVKKLGYTTGHIWACPPSEGDDYIFHCHPPDQKIPKPKRLQEWYKKMLDKAVSERIVHDYKDIFKQATEDRLTSAKELPYFEGDFWPNVLEESIKELEQEEEERKREENTSNESTDVTKGDSKNAKKKNNKKTSKNKSSLSRGNKKKPGMPNVSNDLSQKLYATMEKHKEVFFVIRLIAGPAANSLPPIVDPDPLIPCDLMDGRDAFLTLARDKHLEFSSLRRAQWSTMCMLVELHTQSQDRFVYTCAECKHHVETRWHCTVCEDYDLCITCYNTKNHDHKMEKLGLGLDDESNNQQAAATQSPGDSRRLSIQRCIQSLVHACQCRNANCSLPSCQKMKRVVQHTKGCKRKTNGGCPICKQLIALCCYHAKHCQENKCPVPFCLNIKQKLRQQQLQHRLQQAQMLRR
modifications: left off: FLAG, end not stated, kept
- Chromatin binding [2]: incapable of gaining the chromatin binding
- H3K18ac and H3K27ac occupancies [2]: no increase
- Association of p300 BRPHZT with chromatin (chromatin in H1299 cells): substantially reduced
- H3K4, H3K9 and H4 acetylation [3]: without affecting
- Increase of H3K18 and H3K27 acetylation [3]: greatly attenuated

B3: D1690A (protein)
chain: TQSSPAPGQSKKKIFKPEELRQALMPTLEALYRQDPESLPFRQPVDPQLLGIPDYFDIVKSPMDLSTIKRKLDTGQYQEPWQYVDDIWLMFNNAWLYNRKTSRVYKYCSKLSEVFEQEIDPVMQSLGYCCGRKLEFSPQTLCCYGKQLCTIPRDATYYSYQNRYHFCEKCFNEIQGESVSLGDDPSQPQTTINKEQFSKRKNDTLDPELFVECTECGRKMHQICVLHHEIIWPAGFVCDGCLKKSARTRKENKFSAKRLPSTRLGTFLENRVNDFLRRQNHPESGEVTVRVVHASDKTVEVKPGMKARFVDSGEMAESFPYRTKALFAFEEIDGVDLCFFGMHVQEYGSDCPPPNQRRVYISYLDSVHFFRPKCLRTAVYHEILIGYLEYVKKLGYTTGHIWACPPSEGDDYIFHCHPPDQKIPKPKRLQEWYKKMLDKAVSERIVHDYKDIFKQATEDRLTSAKELPYFEGDFWPNVLEESIKELEQEEEERKREENTSNESTDVTKGDSKNAKKKNNKKTSKNKSSLSRGNKKKPGMPNVSNDLSQKLYATMEKHKEVFFVIRLIAGPAANSLPPIVDPDPLIPCDLMDGRDAFLTLARDKHLEFSSLRRAQWSTMCMLVELHTQSQDRFVYTCNECKHHVETRWHCTVCEDYALCITCYNTKNHDHKMEKLGLGLDDESNNQQAAATQSPGDSRRLSIQRCIQSLVHACQCRNANCSLPSCQKMKRVVQHTKGCKRKTNGGCPICKQLIALCCYHAKHCQENKCPVPFCLNIKQKLRQQQLQHRLQQAQMLRR
modifications: left off: FLAG, end not stated, kept
- Chromatin binding [2]: incapable of gaining the chromatin binding
- H3K18ac and H3K27ac occupancies [2]: no increase
- Association of p300 BRPHZT with chromatin (chromatin in H1299 cells): substantially reduced
- H3K4, H3K9 and H4 acetylation [3]: without affecting
- Increase of H3K18 and H3K27 acetylation [3]: greatly attenuated

B4: WT p300-BRPHZT: p300 BD-RING-PHD-HAT-ZZ-TAZ2 region (BRPHZT, amino acids 1035–1830) (protein)
chain: TQSSPAPGQSKKKIFKPEELRQALMPTLEALYRQDPESLPFRQPVDPQLLGIPDYFDIVKSPMDLSTIKRKLDTGQYQEPWQYVDDIWLMFNNAWLYNRKTSRVYKYCSKLSEVFEQEIDPVMQSLGYCCGRKLEFSPQTLCCYGKQLCTIPRDATYYSYQNRYHFCEKCFNEIQGESVSLGDDPSQPQTTINKEQFSKRKNDTLDPELFVECTECGRKMHQICVLHHEIIWPAGFVCDGCLKKSARTRKENKFSAKRLPSTRLGTFLENRVNDFLRRQNHPESGEVTVRVVHASDKTVEVKPGMKARFVDSGEMAESFPYRTKALFAFEEIDGVDLCFFGMHVQEYGSDCPPPNQRRVYISYLDSVHFFRPKCLRTAVYHEILIGYLEYVKKLGYTTGHIWACPPSEGDDYIFHCHPPDQKIPKPKRLQEWYKKMLDKAVSERIVHDYKDIFKQATEDRLTSAKELPYFEGDFWPNVLEESIKELEQEEEERKREENTSNESTDVTKGDSKNAKKKNNKKTSKNKSSLSRGNKKKPGMPNVSNDLSQKLYATMEKHKEVFFVIRLIAGPAANSLPPIVDPDPLIPCDLMDGRDAFLTLARDKHLEFSSLRRAQWSTMCMLVELHTQSQDRFVYTCNECKHHVETRWHCTVCEDYDLCITCYNTKNHDHKMEKLGLGLDDESNNQQAAATQSPGDSRRLSIQRCIQSLVHACQCRNANCSLPSCQKMKRVVQHTKGCKRKTNGGCPICKQLIALCCYHAKHCQENKCPVPFCLNIKQKLRQQQLQHRLQQAQMLRR
modifications: left off: FLAG, end not stated, kept
- H3K18ac and H3K27ac occupancies [2]: evident increase
- Number of p300-BRPHZT binding sites (FLAG ChIP-seq) ([2]; M2 Flag antibody, H1299, MACS p ≤1e−8): 679
- Global levels of acetylation at all sites tested ([3]; whole cell extract): increased

B5: N1132A: p300 BRPHZT BD mutation that abrogates acetyllysine binding (protein)
chain: TQSSPAPGQSKKKIFKPEELRQALMPTLEALYRQDPESLPFRQPVDPQLLGIPDYFDIVKSPMDLSTIKRKLDTGQYQEPWQYVDDIWLMFNNAWLYARKTSRVYKYCSKLSEVFEQEIDPVMQSLGYCCGRKLEFSPQTLCCYGKQLCTIPRDATYYSYQNRYHFCEKCFNEIQGESVSLGDDPSQPQTTINKEQFSKRKNDTLDPELFVECTECGRKMHQICVLHHEIIWPAGFVCDGCLKKSARTRKENKFSAKRLPSTRLGTFLENRVNDFLRRQNHPESGEVTVRVVHASDKTVEVKPGMKARFVDSGEMAESFPYRTKALFAFEEIDGVDLCFFGMHVQEYGSDCPPPNQRRVYISYLDSVHFFRPKCLRTAVYHEILIGYLEYVKKLGYTTGHIWACPPSEGDDYIFHCHPPDQKIPKPKRLQEWYKKMLDKAVSERIVHDYKDIFKQATEDRLTSAKELPYFEGDFWPNVLEESIKELEQEEEERKREENTSNESTDVTKGDSKNAKKKNNKKTSKNKSSLSRGNKKKPGMPNVSNDLSQKLYATMEKHKEVFFVIRLIAGPAANSLPPIVDPDPLIPCDLMDGRDAFLTLARDKHLEFSSLRRAQWSTMCMLVELHTQSQDRFVYTCNECKHHVETRWHCTVCEDYDLCITCYNTKNHDHKMEKLGLGLDDESNNQQAAATQSPGDSRRLSIQRCIQSLVHACQCRNANCSLPSCQKMKRVVQHTKGCKRKTNGGCPICKQLIALCCYHAKHCQENKCPVPFCLNIKQKLRQQQLQHRLQQAQMLRR
modifications: left off: FLAG, end not stated, kept
- p300-BRPHZT occupancy and H3K18ac and H3K27ac levels at target gene regions ([2]; ChIP-qPCR, H1299, n = 3): decrease
- Association of p300 BRPHZT with chromatin (chromatin in H1299 cells): substantially reduced

B6: HAT-ZZ: HAT-ZZ domain (aa 1287–1713, Y1467F) (protein)
chain: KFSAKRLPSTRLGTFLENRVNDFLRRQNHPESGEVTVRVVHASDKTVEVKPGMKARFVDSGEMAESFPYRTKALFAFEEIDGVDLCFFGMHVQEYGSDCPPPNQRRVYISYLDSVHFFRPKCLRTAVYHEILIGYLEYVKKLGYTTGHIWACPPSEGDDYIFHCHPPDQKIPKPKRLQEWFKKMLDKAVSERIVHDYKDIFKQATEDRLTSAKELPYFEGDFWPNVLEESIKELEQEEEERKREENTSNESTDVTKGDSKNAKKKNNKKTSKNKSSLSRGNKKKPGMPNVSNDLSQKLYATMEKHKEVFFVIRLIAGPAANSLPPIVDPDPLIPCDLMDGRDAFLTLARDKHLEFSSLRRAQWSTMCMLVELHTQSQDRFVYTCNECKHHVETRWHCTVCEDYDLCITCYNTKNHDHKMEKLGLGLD
modifications: left off: His-tag, N-terminal, cleaved
- Interaction with BD-RING-PHD [1]: weakened
